Reference: paper PMC9055608 (RSC Advances, 2020)
“And” between values parts separate entries of the source, which are not always exact repeats. Identical values can stand only once.

What was measured:
[1] = Pathological tissue sections; format: in vivo, nude mice; settings: tissues exposed to different dosages; end of 9 day treatment; HE staining
Procedure, shortened: (§1)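 Tumour-bearing nude mice were anaesthetised and killed after the 9-day dosing. Heart, liver, spleen, lung, kidney, brain and tumour were fixed in 10% formalin, embedded in paraffin, cut into 4 μm sections and stained with haematoxylin–eosin.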

[2] = test system: GES-1 human normal gastric epithelial cells; assay: MTT assay, cytotoxicity against normal cell line GES-1; format: cell-based; settings: for OD value (mean ± SD): GES-1
Procedure, shortened: (§2)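 Cells seeded at about 4000–5000/well and allowed 24 h to adhere. MTT for 4 h, formazan dissolved in DMSO, absorbance read, and inhibition rate per concentration reported.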

[3] = test system: normal cell lines (LO2, GES-1, BEAS-2B); assay: MTT assay, normal cell lines; format: cell-based, human; settings: all DHDK concentrations
Procedure, shortened: as §2

[4] = test system: A-549; assay: MTT cell proliferation assay, A-549; format: cell-based, human; settings: Homo sapiens, A549, 72 h
Procedure, shortened: (§3)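 ATCC lines grown in DMEM or RPMI-1640 with 10% heat-inactivated FBS and 1% penicillin/streptomycin at 37 °C, 5% CO2. Log-phase cells seeded at about 4000–5000/well and left to adhere 24 h. Sextuplicate wells, 72 h. MTT for 4 h, then DMSO and absorbance. IC50 taken from dose–response curves.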

[5] = test system: N87; assay: MTT cell proliferation assay, N87; format: cell-based, human; settings: Homo sapiens, 72 h
Procedure, shortened: as §3

[6] = test system: MDA-MB453; assay: MTT cell proliferation assay, MDA-MB453; format: cell-based, human; settings: Homo sapiens, MDA-MB-453, 72 h
Procedure, shortened: as §3

[7] = test system: MDA-MB231; assay: MTT cell proliferation assay, MDA-MB231; format: cell-based, human; settings: Homo sapiens, MDA-MB-231, 72 h
Procedure, shortened: as §3

[8] = Tissue distribution; format: in vivo, SD rats; settings: for CL / AUC(0-inf): rat; for CL: tail vein injection of DHDK solution; for AUC(0-inf): iv, 14 mg/kg
Procedure, shortened: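 SD rats (12 male, 12 female), fasted 12 h, received an intravenous dose of 14 mg kg−1 test-compound micelles. Six rats were killed at each of 0.25, 1, 4 and 24 h. Heart, liver, spleen, lung and kidney were rinsed in ice-cold saline, weighed, homogenised and stored at −80 °C. Samples were extracted with MTBE using curcumin internal standard. Analysis was by C18 LC-ESI-MS/MS (formic acid/acetonitrile gradient, MRM m/z 294.98→106.67).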

[9] = test system: MCF-7; assay: MTT cell proliferation assay, MCF-7; format: cell-based, human; settings: Homo sapiens, MCF7, 72 h
Procedure, shortened: as §3

[10] = test system: A375; assay: MTT cell proliferation assay, A375; format: cell-based, human; settings: Homo sapiens, A-375, 72 h
Procedure, shortened: as §3

[11] = test system: MCF-7 xenograft tumour; assay: Pathological tissue sections; format: in vivo, nude mice
Procedure, shortened: as §1

[12] = test system: BEAS-2B human normal lung epithelial cell; assay: MTT assay, cytotoxicity against normal cell line BEAS-2B; format: cell-based
Procedure, shortened: as §2

[13] = test system: SKMEL-28; assay: MTT cell proliferation assay, SKMEL-28; format: cell-based, human; settings: Homo sapiens, SK-MEL-28, 72 h
Procedure, shortened: as §3

[14] = test system: SKOV3; assay: MTT cell proliferation assay, SKOV3; format: cell-based, human; settings: Homo sapiens, SK-OV-3, 72 h
Procedure, shortened: as §3

[15] = test system: Calu-3; assay: MTT cell proliferation assay, Calu-3; format: cell-based, human; settings: Homo sapiens, Calu-3, 72 h
Procedure, shortened: as §3

[16] = Mouse weight during in vivo efficacy study; set-up: species or system nude mice; settings: during the nine days of treatment
[17] = in vivo; format: in vivo, rats
[18] = test system: MCF-7 xenograft tumour; assay: Drug efficacy in vivo, MCF-7 breast cancer model; set-up: species or system nude mice
[19] = test system: HT-29; assay: MTT cell proliferation assay, HT-29; format: cell-based, human; settings: Homo sapiens, HT-29, 72 h
Procedure, shortened: as §3

[20] = Biochemical indexes in serum and plasma; format: in vivo, mice; settings: for BUN mean ± SD: plasma; for BUN mean ± SD / ALT mean ± SD / AST mean ± SD / CRE mean ± SD: DHDK micelles every day for 9 days; for ALT mean ± SD / AST mean ± SD / CRE mean ± SD: serum
Procedure, shortened: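 Female mice were split into four groups (n = 6) and injected daily for 9 days with test-compound micelles, following the dosing regimen of the xenograft study. Animals were killed on the last dosing day. Kits measured AST, ALT and creatinine in serum, and urea nitrogen in plasma.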

[21] = test system: cancer cell lines; assay: MTT assay, cancer cell lines; format: cell-based; settings: Homo sapiens, read-out: IC50 of other tumour cells
Procedure, shortened: as §3

[22] = Homo sapiens, GES1, read-out: Inhibition rate

Which results are given for `O=C(/C=C/CCc1ccc(O)cc1)/C=C/c1ccc(O)cc1` [DHDK, (1E,4E)-1,7-Bis(4-hydroxyphenyl)hepta-1,4-dien-3-one]?
toxicity in tissue slices [1]: No toxicity was observed; OD value (mean ± SD) ([2]; DHDK 0.14 μmol·L^−1): 0.71 ± 0.0031; OD value (mean ± SD) ([2]; DHDK 0.42 μmol·L^−1): 0.71 ± 0.0098; OD value (mean ± SD) ([2]; DHDK 1.26 μmol·L^−1): 0.71 ± 0.0051; OD value (mean ± SD) ([2]; DHDK 3.8 μmol·L^−1): 0.70 ± 0.0035; OD value (mean ± SD) ([2]; DHDK 11.3 μmol·L^−1): 0.69 ± 0.0097; OD value (mean ± SD) ([2]; DHDK 34.0 μmol·L^−1): 0.68 ± 0.0075; inhibition at 0.14 µM [2, 22]: 0.17%; inhibition at 0.42 µM [2, 22]: 0.53%; inhibition at 1.26 µM [2, 22]: 1.06%; inhibition at 3.8 µM [2, 22]: 1.35%; inhibition at 11.3 µM [2, 22]: 3.53%; inhibition at 34 µM [2, 22]: 4.85%; inhibition rate of each group on normal cells [3]: less than 5%; IC50 [4]: 8.01 ± 0.44 µM; IC50 [5]: 10.8 ± 0.5 µM; IC50 [6]: 10.4 ± 0.92 µM; IC50 [7]: 4.49 µM; CL ([8]; Heart): 50.93 ± 26.52 L·kg/h; CL ([8]; Kidney): 244.93 ± 9.95 L·kg/h; CL ([8]; Liver): 5.846 ± 1.02 L·kg/h; CL ([8]; Lung): 8.89 ± 1.97 L·kg/h; CL ([8]; Spleen): 81.66 ± 45.73 L·kg/h; AUC(0-inf) ([8]; Sprague-Dawley (SD), kidney): 57.2 ± 32.3 ng·h/mL; AUC(0-inf) ([8]; Sprague-Dawley (SD), lung): 1630 ± 299 ng·h/mL; AUC(0-inf) ([8]; Sprague-Dawley (SD), spleen): 207 ± 84.3 ng·h/mL; AUC(0-inf) ([8]; both, SD, heart): 414 ± 364 ng·h/mL; AUC(0-inf) ([8]; both, SD, liver): 2450 ± 425 ng·h/mL; order of DHDK concentration in different tissues ([8]; rats, 14 mg kg^−1 tail vein): lung > liver > heart > kidney > spleen; order of clearance rates in tissues ([8]; rats, 14 mg kg^−1 tail vein): kidney > spleen > heart > lung > liver; IC50 [9]: 9.09 ± 0.46 µM; IC50 [10]: 6.64 ± 0.4 µM; tumour histopathology ([11]; high-dose group, DHDK 40 mg kg^−1): A large amount of tumour necrosis with nuclear envelope breakdown and dissolved nucleus; tumour histopathology ([11]; low-dose group, DHDK 10 mg kg^−1): A small amount of punctate nucleolysis and a low degree of necrosis; tumour histopathology ([11]; medium-dose group, DHDK 20 mg kg^−1): point necrosis and dissolved nucleus; Inhibition rate ([12]; DHDK 0.14 μmol·L^−1): 0.059%; OD value (mean ± SD) ([12]; DHDK 0.14 μmol·L^−1): 0.66 ± 0.0017; OD value (mean ± SD) ([12]; DHDK 0.42 μmol·L^−1): 0.66 ± 0.0028; OD value (mean ± SD) ([12]; DHDK 1.26 μmol·L^−1): 0.66 ± 0.0027; OD value (mean ± SD) ([12]; DHDK 3.8 μmol·L^−1): 0.66 ± 0.0010; OD value (mean ± SD) ([12]; DHDK 11.3 μmol·L^−1): 0.64 ± 0.0028; OD value (mean ± SD) ([12]; DHDK 34.0 μmol·L^−1): 0.63 ± 0.0030; inhibition at 0.42 µM ([12]; Homo sapiens, read-out: Inhibition rate, BEAS-2B, DHDK 0.42 μmol·L^−1): 0.5%; inhibition at 1.26 µM ([12]; Homo sapiens, read-out: Inhibition rate, BEAS-2B, DHDK 1.26 μmol·L^−1): 0.83%; inhibition at 3.8 µM ([12]; Homo sapiens, read-out: Inhibition rate, BEAS-2B, DHDK 3.8 μmol·L^−1): 0.86%; inhibition at 11.3 µM ([12]; Homo sapiens, read-out: Inhibition rate, BEAS-2B, DHDK 11.3 μmol·L^−1): 3.1%; inhibition at 34 µM ([12]; Homo sapiens, read-out: Inhibition rate, BEAS-2B, DHDK 34.0 μmol·L^−1): 4.82%; IC50 [13]: 9.26 ± 0.57 µM; IC50 [14]: 9.59 ± 0.44 µM; IC50 [15]: 6.65 ± 0.42 µM; mouse weight course (in words) [16]: stable weight; AUC(0–t) of DHDK high-dose group as share of cisplatin group ([17]; after dose conversion, DHDK 40 mg kg^−1 vs cisplatin 5 mg kg^−1): 7.3%; AUC(0-inf) ([17]; rat, in vivo, iv, 14 mg/kg): 534 ng·h/mL; AUC(0-t) ([17]; rat, in vivo, iv, 14 mg/kg): 459 ng·h/mL; half-life ([17]; rat, in vivo, iv, 14 mg/kg): 1.79 h; V 1 ([17]; rat, tail vein injection 14 mg kg^−1 DHDK solution): 0.037 L/kg; t 1/2α ([17]; rat, tail vein injection 14 mg kg^−1 DHDK solution, two-compartmental analysis): 3.84 min; tumour inhibition rate of DHDK high-dose group as share of the cisplatin group ([18]; DHDK 40 mg kg^−1 vs cisplatin 5 mg kg^−1): 74.6%; Tumour weight (mean) ([18]; group B, low-dose, DHDK micelles 10 mg kg^−1 every day for 9 days): 597.04 ± 38.19; Tumour weight (mean) ([18]; group C, medium-dose, DHDK micelles 20 mg kg^−1 every day for 9 days): 540.53 ± 63.76; Tumour weight (mean) ([18]; group D, high-dose, DHDK micelles 40 mg kg^−1 every day for 9 days): 435.13 ± 140.10; Inhibition rate (IR) determined as tumour weight ([18]; high-dose, DHDK 40 mg kg^−1 every day for 9 days): 47.85%; Inhibition rate (IR) determined as tumour weight ([18]; low-dose, DHDK 10 mg kg^−1 every day for 9 days): 28.44%; Inhibition rate (IR) determined as tumour weight ([18]; medium-dose, DHDK 20 mg kg^−1 every day for 9 days): 35.22%; IC50 [19]: 4.79 ± 0.54 µM; liver and kidney toxicity (from BUN, CRE, AST, ALT) ([20]; all administration groups vs blank group): no potential liver and kidney toxicity; BUN mean ± SD ([20]; high dose group): 9.86 ± 0.33 mmol/L; BUN mean ± SD ([20]; low dose group): 10.16 ± 1.35 mmol/L; BUN mean ± SD ([20]; medium dose group): 9.74 ± 0.47 mmol/L; ALT mean ± SD ([20]; high dose group): 38.41 ± 0.67 U L^−1; AST mean ± SD ([20]; high dose group): 52.98 ± 3.07 U L^−1; CRE mean ± SD ([20]; high dose group): 82.97 ± 2.97 µmol/L; ALT mean ± SD ([20]; low dose group): 39.18 ± 0.81 U L^−1; AST mean ± SD ([20]; low dose group): 50.90 ± 3.04 U L^−1; CRE mean ± SD ([20]; low dose group): 78.85 ± 3.90 µmol/L; ALT mean ± SD ([20]; medium dose group): 39.70 ± 2.75 U L^−1; AST mean ± SD ([20]; medium dose group): 50.93 ± 0.81 U L^−1; CRE mean ± SD ([20]; medium dose group): 87.97 ± 7.63 µmol/L; IC50 [21]: < 11 µM and < 3.25 µg/mL
